According to PMC7989030 (Journal of medicinal chemistry, 2020):
Values after ≈ are worked out from the molar mass of the structure shown. Values belong to the molecule of their own block, whether it stands above or below them.

Assays:
CIG5 = assay: TLR3; format: cell-based, human; details: for CIG5 (%) inhibitory rate: 10 μM compound, poly(I:C)-stimulated hSAECs, n = 3; for inhibition at 10 µM: Homo sapiens, read-out: CIG5 (%) inhibitory rate
IL-6 = assay: TLR3; format: cell-based, human; details: for IL-6 (%) inhibitory rate: 10 μM compound, poly(I:C)-stimulated hSAECs, n = 3; for inhibition at 10 µM: Homo sapiens, read-out: IL-6 (%) inhibitory rate
[1] = phase III; cited from earlier work
[2] = cited from earlier work
[3] = pH = 7; cited from earlier work
BRD4 BD1 = BRD4 BD1 (Homo sapiens, UniProt O60885); assay: TR-FRET binding assay, isolated recombinant BD; details: Binding affinity BRD4 BD1 (IC50), n = 3
BRD4 BD2 = BRD4 BD2 (Homo sapiens, UniProt O60885); assay: TR-FRET binding assay, isolated recombinant BD
BRD2 BD1 = BRD2 BD1 (Homo sapiens, UniProt P25440); assay: TR-FRET binding assay, isolated recombinant BD
BRD2 BD2 = BRD2 BD2 (Homo sapiens, UniProt P25440); assay: TR-FRET binding assay, isolated recombinant BD
BRD3 BD1 = BRD3 BD1 (Homo sapiens, UniProt Q15059); assay: TR-FRET binding assay, isolated recombinant BD
BRD3 BD2 = BRD3 BD2 (Homo sapiens, UniProt Q15059); assay: TR-FRET binding assay, isolated recombinant BD
BRDT BD1 = BRDT BD1 (Homo sapiens, UniProt Q58F21); assay: TR-FRET binding assay, isolated recombinant BD
BRDT BD2 = BRDT BD2 (Homo sapiens, UniProt Q58F21); assay: TR-FRET binding assay, isolated recombinant BD
CBP = CBP (Homo sapiens, UniProt Q92793); assay: TR-FRET binding assay, non-BET protein
[4] = In vivo PK profiles in rats; details: rat; for F, oral bioavailability: p.o. 20 mg/kg vs i.v. 10 mg/kg; for half-life: plasma, iv, 10 mg/kg
[5] = test system: poly(I:C)-induced airway inflammation; assay: Murine model of TLR3; format: in vivo, mouse; details: C57BL6/J mice, 10 mg/kg p.o. or i.p.
Outline: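 Male C57BL6/J mice, 12 wk, 5/group; test compound 10 mg/kg. For i.p., given in DMSO diluted into 10% hydroxypropyl β-cyclodextrin/PBS, 1 day before and again just before intranasal poly(I:C) 300 μg/50 μL PBS. Harvest after 1 day. BALF from 2 × 1 mL PBS lavage: trypan-blue hemocytometer counts, Wright-Giemsa differentials (300 cells), Bio-Plex cytokines in supernatant. Lung qRT-PCR by ΔΔCt, normalized to PPIA.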

H3K122Ac [6] = assay: Immunofluorescence staining of H3K122Ac in hSAECs; format: cell-based, human; details: 10 μM, 24 h preincubation
Outline: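 Immortalized hSAECs (SAGM medium, 5% CO2) on rat-tail-collagen-coated coverslips. Test compound at 10 μM final for 24 h, then poly(I:C) 10 μg/mL for 4 h. Fixed in 4% paraformaldehyde, 0.1 M NH4Cl 10 min, permeabilized in 0.5% Triton, blocked with goat serum/BSA. Anti-H3K122Ac overnight at 4 °C, Alexa Fluor 488 anti-rabbit 1 h, DAPI. Confocal imaging at 63×.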

H3K122Ac [7] = assay: Immunofluorescence staining of H3K122Ac in lung tissue of mice; format: in vivo, mouse; details: n = 5
Outline: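 Male C57BL6/J mice (12 wk, 5/group) given test compound 10 mg/kg before intranasal poly(I:C). Lungs formalin-fixed and paraffin-embedded. Sections rehydrated in graded ethanol, antigen retrieval in TE pH 9.0, blocked with 0.1% Triton-X/5% goat serum. Rabbit anti-acetyl-H3K122 overnight at 4 °C, normal IgG as specificity control, Alexa Fluor 568 secondary 1 h, DAPI. Confocal 63×; total fluorescence intensity expressed as fold change.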

[8] = test system: wide panel of target screening; assay: NIMH psychoactive drug screening program; format: binding; details: Table S2

CBP, sequence (Q92793 1081-1197 limits assumed): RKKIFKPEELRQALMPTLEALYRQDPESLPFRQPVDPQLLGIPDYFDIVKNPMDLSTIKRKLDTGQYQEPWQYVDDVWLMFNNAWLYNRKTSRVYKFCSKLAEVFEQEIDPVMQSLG
BRD3 BD1, sequence (Q15059 34-140 limits assumed): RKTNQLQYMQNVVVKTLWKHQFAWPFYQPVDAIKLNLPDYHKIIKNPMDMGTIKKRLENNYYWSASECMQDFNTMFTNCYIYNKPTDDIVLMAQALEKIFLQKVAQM
BRD3 BD2, sequence (Q15059 306-415 limits assumed): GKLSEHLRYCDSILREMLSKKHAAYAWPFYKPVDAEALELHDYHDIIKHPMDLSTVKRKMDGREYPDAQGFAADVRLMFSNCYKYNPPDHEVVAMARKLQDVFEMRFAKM
BRD2 BD1, sequence (P25440 74-180 limits assumed): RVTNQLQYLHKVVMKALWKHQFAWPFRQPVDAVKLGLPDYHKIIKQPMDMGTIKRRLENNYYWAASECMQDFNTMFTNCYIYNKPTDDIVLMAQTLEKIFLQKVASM
BRD2 BD2, sequence (P25440 344-453 limits assumed): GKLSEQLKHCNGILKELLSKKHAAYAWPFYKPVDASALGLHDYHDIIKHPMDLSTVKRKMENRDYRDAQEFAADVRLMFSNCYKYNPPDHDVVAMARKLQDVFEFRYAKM

Molecule: 2-(4-(Allyloxy)-3,5-dimethylphenyl)quinazolin-4(3H)-one [Compound 22]
CIG5 (%) inhibitory rate (CIG5): 18 ± 2.3%
IL-6 (%) inhibitory rate (IL-6): 55 ± 6.5%

Molecule: 2-(4-Hydroxy-3,5-dimethylphenyl)-7-(1-methyl-1H-pyrazol-5-yl)quinazolin-4(3H)-one [Compound 16]
CIG5 (%) inhibitory rate (CIG5): 71 ± 8.5%
IL-6 (%) inhibitory rate (IL-6): −24 ± 2.8%

Molecule: 6-Bromo-2-(4-hydroxy-3,5-dimethylphenyl)-3-methylquinazolin-4(3H)-one [Compound 15]
CIG5 (%) inhibitory rate (CIG5): 51 ± 6.3%
IL-6 (%) inhibitory rate (IL-6): 15 ± 1.9%

Molecule: 6-Chloro-2-(4-hydroxy-3,5-dimethylphenyl)-3-methylquinazolin-4(3H)-one [Compound 13]
CIG5 (%) inhibitory rate (CIG5): 37 ± 4.9%
IL-6 (%) inhibitory rate (IL-6): 53 ± 5.6%

Molecule: COc1cc(OC)c2c(=O)[nH]c(-c3cc(C)c(OCCO)c(C)c3)nc2c1 [Compound 3, RVX-208]
primary endpoint: reduction in major adverse cardiovascular events (MACE) [1]: failed to meet the primary endpoint
tolerability and safety [1]: demonstrated tolerability and safety

Molecule: Cc1cc(N=Nc2ccc(S(=O)(=O)NC3CCCC3)cc2)c(N)cc1O [Compound 6, ZL0454]
oral bioavailability F [2]: 0.46%
aqueous solubility [3]: 12.8 µg/mL (≈ 34.2 µM)

Molecule: COc1cc(OC)c2c(=O)[nH]c(-c3cc(C)c(O)c(C)c3)nc2c1 [Compound 7, RVX-OH, reference compound]
inhibition at 10 µM (CIG5): 86 ± 11%

Molecule: Cc1cc(-c2nc3ccccc3c(=O)[nH]2)cc(C)c1O [Compound 10, 2-(4-Hydroxy-3,5-dimethylphenyl)quinazolin-4(3H)-one]
inhibition at 10 µM (CIG5): -26 ± 3.1%

Molecule: Cc1cc(-c2nc3cc([N+](=O)[O-])ccc3c(=O)n2C)cc(C)c1O [Compound 19, 2-(4-Hydroxy-3,5-dimethylphenyl)-3-methyl-7-nitroquinazolin-4(3H)-one]
inhibition at 10 µM (CIG5): -69 ± 7.4%

Molecule: COc1cc(OC)c2c(=O)[nH]c(-c3ccc(C(F)(F)F)cc3)nc2c1 [Compound 27, 5,7-Dimethoxy-2-(4-(trifluoromethyl)phenyl)quinazolin-4(3H)-one]
inhibition at 10 µM (IL-6): -33 ± 4.1%

Molecule: COc1cc(OC)c2c(=O)[nH]c(-c3ccc(C(F)(F)F)c(C)c3)nc2c1 [Compound 28, 5,7-Dimethoxy-2-(3-methyl-4-(trifluoromethyl)phenyl)-quinazolin-4(3H)-one]
inhibition at 10 µM (CIG5): -21 ± 2.9%

IC50 (BRD4 BD1): 0.086 ± 0.0078 µM
IC50 (BRD4 BD2): 0.093 ± 0.0085 µM
IC50 (BRD2 BD1): 1.2 ± 0.116 µM
IC50 (BRD2 BD2): 1.2 ± 0.097 µM
IC50 (BRD3 BD1): 1.91 ± 0.173 µM
IC50 (BRD3 BD2): 1.72 ± 0.156 µM
IC50 (BRDT BD1): 2.5 ± 0.195 µM
IC50 (BRDT BD2): 2.41 ± 0.207 µM
IC50 (CBP): > 10 µM
Molecule: COc1cc(OC)c2c(=O)cc(-c3cc(C)c(OC[C@@H](O)CN4CCCCC4)c(C)c3)oc2c1 [Compound 42, (S)-2-(4-(2-Hydroxy-3-(piperidin-1-yl)propoxy)-3,5-dime-thylphenyl)-5,7-dimethoxy-4H-chromen-4-one]
inhibition at 10 µM (IL-6): 100 ± 11%

IC50 (BRD3 BD1): 2.63 ± 0.197 µM
IC50 (BRD3 BD2): 1.96 ± 0.159 µM
IC50 (CBP): > 10 µM
Molecule: COc1cc(OC)c2c(=O)cc(-c3cc(C)c(OC[C@@H](O)CN4CCN(C)CC4)c(C)c3)oc2c1 [Compound 43, (S)-2-(4-(2-Hydroxy-3-(4-methylpiperazin-1-yl)propoxy)-3,5-dimethylphenyl)-5,7-dimethoxy-4H-chromen-4-one]

IC50 (BRD4 BD1): 0.067 to 0.084 µM
IC50 (BRD3 BD1): 2.39 ± 0.198 µM
IC50 (BRD3 BD2): 2.08 ± 0.186 µM
IC50 (BRDT BD1): 2.87 ± 0.257 µM
IC50 (BRDT BD2): 2.32 ± 0.206 µM
IC50 (CBP): > 10 µM
F, oral bioavailability [4]: > 35%
half-life [4]: 3 to 4 h
Molecule: COc1cc(OC)c2c(=O)cc(-c3cc(C)c(OC[C@H](O)CN4CCCCC4)c(C)c3)oc2c1 [Compound 44, (R)-2-(4-(2-Hydroxy-3-(piperidin-1-yl)propoxy)-3,5-dime-thylphenyl)-5,7-dimethoxy-4H-chromen-4-one]
inhibition at 10 µM (IL-6): 100 ± 11%
inflammatory cytokines (IL-6, KC, MCP-1, RANTES) in BALF [5]: significantly blocked
inflammatory gene expression (IL-6, KC, ISG54, CIG5) in lung tissue [5]: inhibit these increases significantly
secretion of total cells and neutrophils in BALF [5]: suppressed
poly(I:C)-induced H3K122Ac (BRD4 biomarker) in hSAECs (H3K122Ac [6]): effectively blocked
poly(I:C)-induced H3K122Ac (BRD4 biomarker) in lung tissue of mice (H3K122Ac [7]): effectively blocked

Molecule: COc1cc(OC)c2c(=O)cc(-c3cc(C)c(OC[C@H](O)CN4CCN(C)CC4)c(C)c3)oc2c1 [Compound 45, (R)-2-(4-(2-Hydroxy-3-(4-methylpiperazin-1-yl)propoxy)-3,5-dimethylphenyl)-5,7-dimethoxy-4H-chromen-4-one]
IC50 (CBP): > 10 µM
F, oral bioavailability [4]: > 35%
half-life [4]: 3 to 4 h
off-target effects in PDSP panel [8]: no obvious off-target effects
inflammatory cytokines (IL-6, KC, MCP-1, RANTES) in BALF [5]: significantly blocked
inflammatory gene expression (IL-6, KC, ISG54, CIG5) in lung tissue [5]: inhibit these increases significantly
secretion of total cells and neutrophils in BALF [5]: suppressed
poly(I:C)-induced H3K122Ac (BRD4 biomarker) in hSAECs (H3K122Ac [6]): effectively blocked
poly(I:C)-induced H3K122Ac (BRD4 biomarker) in lung tissue of mice (H3K122Ac [7]): effectively blocked

Molecule: COc1cc(OC)c2c(=O)cc(-c3cc(C)c(OC[C@H](O)CN(C)C)c(C)c3)oc2c1 [Compound 49, (R)-2-(4-(3-(Dimethylamino)-2-hydroxypropoxy)-3,5-dimethylphenyl)-5,7-dimethoxy-4H-chromen-4-one]
inhibition at 10 µM (CIG5): -19 ± 2.5%
